Assay results of several laboratories.
Lines come from different studies, so protocols differ.
BCHE: Cholinesterase (BCHE, Equus caballus, UniProt P81908)
MAP3K6: Mitogen-activated protein kinase kinase kinase 6 (MAP3K6, Homo sapiens, UniProt O95382)

COc1cc2c(cc1OC)C(=O)N(CC1CCN(Cc3ccsc3)CC1)C2
inhibition (BCHE; enzyme activity, inhibitor, Ellman; 1 µM): -6.1%

CCN(CC)CCCC[C@H](NC(=O)[C@H](CC(C)C)NC(=O)[C@H](C)NC(=O)[C@H](Cc1ccccc1)NC(=O)c1ccc(C(C)(C)C)cc1)C(=O)N[C@@H](CO)C(=O)OC
ΔTm (Transcription initiation factor TFIID subunit 1-like, BD2 (TAF1L, Homo sapiens, UniProt Q8IZX4); thermal stability, DSF; 25 µM): 0.72 °C

Cn1cc(-c2cccc(N3CCc4c(sc5c4CC(C)(C)C5)C3=O)c2CO)cc(Nc2ccncn2)c1=O
inhibition (Dual specificity mitogen-activated protein kinase kinase 3 (MAP2K3, Homo sapiens, UniProt P46734); enzyme activity, inhibitor; 1 µM): 2%

COc1cc2c(cc1OC)C(=O)N(CC1CCN(Cc3ccccc3)CC1)C2
inhibition (BCHE; enzyme activity, inhibitor, Ellman; 1 µM): -4.8%

O=P(O)(O)O[C@H]1O[C@H](CO)[C@@H](O)[C@H](O)[C@H]1O
Km (Glycogen phosphorylase, muscle form (PYGM, Oryctolagus cuniculus, UniProt P00489); enzyme activity, substrate): 920 µM

O=c1ccc2ccc3occc3c2o1
activity vs control (Aldehyde dehydrogenase, dimeric NADP-preferring (ALDH3A1, Homo sapiens, UniProt P30838); enzyme activity, inhibitor, absorbance; 10 µM): 28.3%

Nc1ncc(-c2nc(N3CCOCC3)nc(N3CCOCC3)n2)c(C(F)F)n1
remaining binding (MAP3K6; binding, competition with immobilised ligand; 10 µM): 76%

Cc1nn(C)cc1-c1nc2c(N3CCN(Cc4ccc(Cl)cc4)CC3)c(Cl)cnc2[nH]1
remaining binding (MAP3K6; binding, competition with immobilised ligand; 1 µM): 100%

COc1ncccc1-c1cnn2ccc(N3CCN(C(=O)OC(C)C)CC3)nc12
remaining binding (SRSF protein kinase 2 (SRPK2, Homo sapiens, UniProt P78362); binding, competition with immobilised ligand; 1 µM): 28%

COc1cc2c(cc1OC)C(=O)N(CC1CCNCC1)C2
inhibition (BCHE; enzyme activity, inhibitor, Ellman; 1 µM): 6.8%

NS(=O)(=O)c1ccc(-c2ncc(Cl)cc2-c2nc3ccccc3s2)cc1
inhibition (Prostaglandin G/H synthase 1 (PTGS1, Ovis aries, UniProt P05979); enzyme activity, inhibitor, absorbance; 10 µM): 6.6%

C#Cc1n[nH]c2c(-c3cn([C@@H](C)c4ccccn4)c(=O)[nH]c3=O)cc(F)cc12
inhibition (BDNF/NT-3 growth factors receptor (NTRK2, Homo sapiens, UniProt Q16620); enzyme activity, inhibitor; 0.1 µM): 3.7%

COc1cc2c(cc1OC)C(=O)N(CC1CCN(Cc3cccc(C#N)c3)CC1)C2
inhibition (BCHE; enzyme activity, inhibitor, Ellman; 1 µM): 15.6%
